Reference: ChEMBL document CHEMBL4393665 (Eur J Med Chem, 2019)

What was measured:
[1] = Half life in human plasma at 1 uM by LC-MS/MS analysis; format: ADME, cell-free
Method in brief: (§1)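 Samples were incubated in phosphate buffer or human plasma and analysed by LC-MS/MS in product ion scan mode. Analyte concentration was monitored over incubation time. The slope of ln(concentration) versus time gave the first-order degradation rate constant k, and t1/2 was calculated from k. Ketoprofen ethyl ester served as a reference to confirm that the plasma batch was enzymatically active.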

[2] = Half life in PBS at 1 uM by LC-MS/MS analysis; format: physicochemical; method in brief: as §1
[3] = Drug degradation in human plasma at 1 uM measured upto 120 mins by LC-MS/MS analysis; format: ADME, cell-free; conditions: 2 h; method in brief: as §1
[4] = target: T1, ATP-dependent translocase ABCB1 (Homo sapiens, UniProt P08183); assay: Inhibition of P-glycoprotein-mediated Rhodamine-123 efflux in human K562 cells assessed as Rhodamine-123 accumulation at 1 uM preincubated for 15 mins followed by Rhodamine-123 addition measured after 30 mins by flow cytometry; format: cell-based; conditions: k562, 0.5 h
[5] = target: T1, ATP-dependent translocase ABCB1; assay: Inhibition of P-gp in human K562/DOX cells assessed as drug level causing 50% increase in nuclear pirarubicin concentration incubated for 30 mins by spectroflurometry; format: cell-based; conditions: read-out: I0.5
Method in brief: (§2)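 Pirarubicin uptake into nuclei was measured in P-gp-overexpressing, doxorubicin-resistant K562/DOX cells. [I]0.5 is the modulator concentration giving a half-maximal increase (α = 0.5) in nuclear pirarubicin concentration. αmax is the maximum increase obtainable in resistant cells. Mean ± SE of three independent experiments.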

[6] = target: T2, Broad substrate specificity ATP-binding cassette transporter ABCG2 (Homo sapiens, UniProt Q9UNQ0); assay: Inhibition of BCRP (unknown origin) in MDCK-BCRP assessed as inhibtion of hoechst 33342 transport incubated for 30 mins by fluorescence assay
T2 sequence (Q9UNQ0 whole entry): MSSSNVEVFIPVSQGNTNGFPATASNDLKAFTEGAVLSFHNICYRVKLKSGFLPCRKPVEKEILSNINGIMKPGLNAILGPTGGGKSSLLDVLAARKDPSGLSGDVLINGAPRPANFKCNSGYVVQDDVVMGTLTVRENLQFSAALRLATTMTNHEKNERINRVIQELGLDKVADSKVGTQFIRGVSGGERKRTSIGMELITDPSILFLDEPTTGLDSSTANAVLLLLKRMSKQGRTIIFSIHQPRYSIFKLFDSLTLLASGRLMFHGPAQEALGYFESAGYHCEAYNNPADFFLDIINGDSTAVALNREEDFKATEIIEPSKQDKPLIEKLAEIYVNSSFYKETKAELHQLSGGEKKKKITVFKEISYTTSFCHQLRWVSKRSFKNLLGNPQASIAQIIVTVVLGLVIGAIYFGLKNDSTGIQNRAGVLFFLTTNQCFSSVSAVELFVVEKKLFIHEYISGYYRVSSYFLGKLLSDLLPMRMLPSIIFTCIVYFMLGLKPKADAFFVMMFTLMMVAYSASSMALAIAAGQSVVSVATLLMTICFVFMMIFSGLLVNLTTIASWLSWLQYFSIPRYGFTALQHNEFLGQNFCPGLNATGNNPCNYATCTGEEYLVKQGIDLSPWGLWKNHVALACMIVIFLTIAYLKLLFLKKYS

[7] = target: T1, ATP-dependent translocase ABCB1; assay: Inhibition of P-glycoprotein (unknown origin) in MDCK-MDR1 assessed as inhibtion of calcein-AM transport incubated for 30 mins by fluorescence assay; format: cell-based
[8] = target: T1, ATP-dependent translocase ABCB1; assay: Inhibition of P-glycoprotein (unknown origin) in MDCK-MDR1 assessed as reduction of ATP consumption pre-incubated for 2 hrs followed by substrate addition shaken for 5 mins by luminescence assay; format: cell-based; conditions: mdck-mdr1, 5 min
[9] = target: T1, ATP-dependent translocase ABCB1; assay: Inhibition of P-gp in human K562/DOX cells assessed as drug level causing maximum increase in nuclear pirarubicin concentration incubated for 30 mins by spectroflurometry relative to control; format: cell-based; conditions: 0.5 h; method in brief: as §2
[10] = target: T1, ATP-dependent translocase ABCB1; assay: Inhibition of P-glycoprotein-mediated Rhodamine-123 efflux in human K562/DOX cells assessed as […] at 1 uM […] by flow cytometry relative to control; format: cell-based; design: scale not given: the % may be the effect or the level left; conditions: 0.5 h
Method in brief: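 K562/DOX cells were loaded with 5 µM rhodamine-123 for 30 min. They were then washed and held 10 min in rhodamine-free medium, with or without modulator at 1.0 µM. Verapamil at 3.0 µM was the reference. Flow cytometry median fluorescence after efflux was divided by that after uptake and expressed as a percentage. Mean ± SE of three independent experiments.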

T1 sequence (P08183 whole entry): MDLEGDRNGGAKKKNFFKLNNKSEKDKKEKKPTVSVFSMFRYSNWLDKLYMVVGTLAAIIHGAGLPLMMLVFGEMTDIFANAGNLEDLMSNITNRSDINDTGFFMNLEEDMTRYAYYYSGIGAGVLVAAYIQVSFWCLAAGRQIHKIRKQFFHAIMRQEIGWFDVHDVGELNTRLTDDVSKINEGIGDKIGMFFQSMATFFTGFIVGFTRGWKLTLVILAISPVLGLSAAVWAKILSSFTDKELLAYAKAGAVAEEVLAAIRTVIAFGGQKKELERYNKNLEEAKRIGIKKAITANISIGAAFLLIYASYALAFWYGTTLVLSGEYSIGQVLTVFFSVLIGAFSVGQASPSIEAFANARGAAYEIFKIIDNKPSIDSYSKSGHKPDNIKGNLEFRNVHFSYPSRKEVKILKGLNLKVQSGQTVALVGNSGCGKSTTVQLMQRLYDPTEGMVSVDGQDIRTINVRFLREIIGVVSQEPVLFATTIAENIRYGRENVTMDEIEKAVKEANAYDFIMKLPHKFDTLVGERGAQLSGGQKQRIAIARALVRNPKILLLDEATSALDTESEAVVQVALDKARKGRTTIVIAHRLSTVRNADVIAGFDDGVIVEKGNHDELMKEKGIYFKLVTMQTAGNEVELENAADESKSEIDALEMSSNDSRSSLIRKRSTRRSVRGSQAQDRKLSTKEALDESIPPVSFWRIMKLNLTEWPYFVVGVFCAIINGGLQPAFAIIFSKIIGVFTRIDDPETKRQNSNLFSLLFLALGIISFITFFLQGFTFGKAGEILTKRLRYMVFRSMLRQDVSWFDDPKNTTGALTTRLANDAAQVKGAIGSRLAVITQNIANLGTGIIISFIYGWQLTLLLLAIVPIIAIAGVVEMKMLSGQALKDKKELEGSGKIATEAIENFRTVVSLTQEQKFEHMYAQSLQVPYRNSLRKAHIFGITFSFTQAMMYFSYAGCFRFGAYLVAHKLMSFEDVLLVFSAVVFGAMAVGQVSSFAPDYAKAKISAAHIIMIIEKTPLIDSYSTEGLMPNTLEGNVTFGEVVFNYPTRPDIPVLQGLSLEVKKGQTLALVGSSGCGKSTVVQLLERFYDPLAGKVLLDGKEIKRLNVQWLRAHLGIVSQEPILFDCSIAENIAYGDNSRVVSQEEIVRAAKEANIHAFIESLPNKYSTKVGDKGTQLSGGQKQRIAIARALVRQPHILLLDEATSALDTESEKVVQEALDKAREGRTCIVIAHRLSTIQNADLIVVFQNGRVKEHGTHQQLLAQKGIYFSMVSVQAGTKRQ

SMILES | half-life at 1 µM [1] [h] | half-life at 1 µM [2] [h] | Stability [3] | inhibition (INH) [4] | IC50 [5] [µM] | EC50 [6] [µM] | EC50 [7] [µM] | inhibition (INH) [8] | Alpha max [9] | Activity [10] [%]
COc1cc(/C=C/C(=O)OCCCN(C)CCCCCOC(=O)c2cc(OC)c(OC)c(OC)c2)cc(OC)c1OC | 0.683 | > 4 | Unstable | – | – | – | – | – | – | –
COc1cc(/C=C/C(=O)OCCN(C)CCCCCCCCOC(=O)c2c3ccccc3cc3ccccc23)cc(OC)c1OC | > 4 | > 4 | – | Not Active | 0.04 | 5.1 | 0.92 | Not Active | 0.96 | –
COc1cc(/C=C/C(=O)OCCCCCCN(C)CCCCOC(=O)c2cc(OC)c(OC)c(OC)c2)cc(OC)c1OC | > 4 | > 4 | – | Not Active | 0.01 | 16 | 0.2 | Active | 0.99 | –
COc1cc(/C=C/C(=O)OCCN(C)CCCCCCCCOC(=O)c2cc(OC)c(OC)c(OC)c2)cc(OC)c1OC | > 4 | > 4 | – | Not Active | 0.04 | 4.5 | 0.22 | Not Active | 0.91 | –
COc1cc(/C=C/C(=O)OCCCN(C)CCCCCCCOC(=O)c2c3ccccc3cc3ccccc23)cc(OC)c1OC | > 4 | > 4 | – | Not Active | 0.04 | 3 | 0.26 | Not Active | 0.88 | 84.7
COc1cc(/C=C/C(=O)OCCCCN(C)CCCCCCOC(=O)c2cc(OC)c(OC)c(OC)c2)cc(OC)c1OC | 2.05 | > 4 | Unstable | – | 0.07 | – | – | – | 0.99 | –
COc1cc(/C=C/C(=O)OCCCCCCN(C)CCCCOC(=O)c2c3ccccc3cc3ccccc23)cc(OC)c1OC | > 4 | > 4 | – | Not Active | 0.02 | 3.8 | 0.52 | Not Active | 0.94 | 92.8
COc1cc(/C=C/C(=O)OCCCN(C)CCCCCCOC(=O)c2cc(OC)c(OC)c(OC)c2)cc(OC)c1OC | 0.65 | > 4 | Unstable | – | 0.39 | – | – | – | 0.99 | –
COc1cc(/C=C/C(=O)OCCCCCCCN(C)CCCOC(=O)c2cc(OC)c(OC)c(OC)c2)cc(OC)c1OC | > 4 | > 4 | – | Not Active | 0.06 | 8.1 | 0.21 | Not Active | 0.99 | 58.4
COc1cc(/C=C/C(=O)OCCCCCCCCN(C)CCOC(=O)c2cc(OC)c(OC)c(OC)c2)cc(OC)c1OC | > 4 | > 4 | – | Not Active | 0.02 | 3.8 | 0.3 | Not Active | 0.93 | –
COc1cc(/C=C/C(=O)OCCCN(C)CCCCCCCOC(=O)c2cc(OC)c(OC)c(OC)c2)cc(OC)c1OC | 0.75 | > 4 | Unstable | – | 0.08 | – | – | – | 0.97 | –
COc1cc(/C=C/C(=O)OCCCCN(C)CCCCCCOC(=O)c2c3ccccc3cc3ccccc23)cc(OC)c1OC | > 4 | > 4 | – | Not Active | 0.01 | 3.3 | 0.85 | Active | 0.95 | 64.6
COc1cc(/C=C/C(=O)OCCCCCCCN(C)CCCOC(=O)c2c3ccccc3cc3ccccc23)cc(OC)c1OC | > 4 | > 4 | – | Not Active | 0.01 | 3.9 | 0.23 | Not Active | 0.93 | –
COc1cc(/C=C/C(=O)OCCCCN(C)CCCCCOC(=O)c2cc(OC)c(OC)c(OC)c2)cc(OC)c1OC | > 4 | > 4 | Stable | – | 0.27 | – | – | – | 0.99 | –
COc1cc(/C=C/C(=O)OCCCCCCCCN(C)CCOC(=O)c2c3ccccc3cc3ccccc23)cc(OC)c1OC | > 4 | > 4 | – | Not Active | 0.05 | 5.4 | 0.34 | Not Active | 0.99 | –
